Each block holds one compound with its values, some of them ahead of it. Activity calls are given as the source filed them. The rule behind the calls is not given here.
Tests used:
Beta-galactosidase = Beta-galactosidase (Escherichia coli, UniProt Q8VNN2); assay: Inhibition of Escherichia coli beta-galactosidase
[1] = target: Beta-galactosidase (Escherichia coli) (UniProt Q8VNN2); assay: Inhibition of Escherichia coli beta-galactosidase at 1 mM
[2] = target: T1, Beta-galactosidase (Aspergillus oryzae) (UniProt Q2U7N3); assay: Inhibition of Aspergillus oryzae beta-galactosidase at 1 mM
T1 sequence (whole entry): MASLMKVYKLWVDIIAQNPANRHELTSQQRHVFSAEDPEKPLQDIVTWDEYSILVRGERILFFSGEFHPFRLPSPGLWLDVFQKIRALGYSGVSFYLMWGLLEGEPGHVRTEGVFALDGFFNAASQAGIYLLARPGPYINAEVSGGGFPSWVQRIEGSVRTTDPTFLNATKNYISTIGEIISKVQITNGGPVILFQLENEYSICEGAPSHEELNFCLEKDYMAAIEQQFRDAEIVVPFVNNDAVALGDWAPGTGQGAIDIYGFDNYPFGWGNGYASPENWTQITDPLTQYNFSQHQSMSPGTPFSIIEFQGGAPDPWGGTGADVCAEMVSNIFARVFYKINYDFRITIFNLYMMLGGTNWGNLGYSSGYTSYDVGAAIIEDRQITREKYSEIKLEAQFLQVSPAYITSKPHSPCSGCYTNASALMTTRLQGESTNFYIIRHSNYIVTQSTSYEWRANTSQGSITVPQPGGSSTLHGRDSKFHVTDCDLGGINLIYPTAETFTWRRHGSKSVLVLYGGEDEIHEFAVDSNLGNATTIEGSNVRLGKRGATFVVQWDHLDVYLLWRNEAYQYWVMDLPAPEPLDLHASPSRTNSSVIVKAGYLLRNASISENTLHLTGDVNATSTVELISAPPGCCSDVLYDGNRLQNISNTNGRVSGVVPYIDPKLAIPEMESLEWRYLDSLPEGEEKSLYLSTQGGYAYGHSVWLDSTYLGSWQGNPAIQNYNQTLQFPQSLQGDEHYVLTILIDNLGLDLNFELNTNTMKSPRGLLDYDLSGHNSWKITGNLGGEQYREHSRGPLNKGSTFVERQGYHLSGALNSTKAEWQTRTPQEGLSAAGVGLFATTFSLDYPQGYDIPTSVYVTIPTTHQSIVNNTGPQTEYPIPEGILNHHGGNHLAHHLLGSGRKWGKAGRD

Saccharomyces cerevisiae = assay: Inhibition of yeast alpha-glucosidase at 1 mM
Prunus dulcis = assay: Inhibition of sweet almond beta-glucosidase at 1 mM
Penicillium oxalicum = assay: Inhibition of Penicillium oxalicum CCF 1959 beta-N-acetylglucosaminidase at 2 mM
Penicillium pittii = assay: Inhibition of Penicillium pittii CCF 2277 beta-N-acetylglucosaminidase at 2 mM
[3] = target: T2, Killer cell lectin-like receptor subfamily B member 1A (Rattus norvegicus, UniProt P27471); assay: Binding affinity to fluorescein-labeled rat NKR-P1A after 2 hrs by fluorescence assay
T2 sequence (P27471 whole entry): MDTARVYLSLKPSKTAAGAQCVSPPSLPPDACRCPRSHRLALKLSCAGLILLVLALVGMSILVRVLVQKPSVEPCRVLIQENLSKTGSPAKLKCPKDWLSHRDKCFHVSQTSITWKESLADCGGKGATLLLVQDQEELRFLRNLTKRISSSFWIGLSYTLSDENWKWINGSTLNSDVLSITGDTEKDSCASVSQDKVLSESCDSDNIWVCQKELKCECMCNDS
Outline: (§1)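 Competitive displacement assay: the compound's ability to displace a high-affinity receptor ligand was measured on rat NKR-P1A and human CD69 activating receptors. Affinity was expressed relative to free N-acetyl-D-glucosamine as the reference ligand.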

Talaromyces flavus = assay: Inhibition of Talaromyces flavus CCF 2686 beta-N-acetylglucosaminidase at 2 mM
Aspergillus oryzae = assay: Inhibition of Aspergillus oryzae CCF 1066 beta-N-acetylglucosaminidase at 2 mM
[4] = target: T3, Early activation antigen CD69 (Homo sapiens, UniProt Q07108); assay: Binding affinity to rhodamine-labeled human CD69 receptor after 2 hrs by fluorescence assay
T3 sequence (Q07108 whole entry): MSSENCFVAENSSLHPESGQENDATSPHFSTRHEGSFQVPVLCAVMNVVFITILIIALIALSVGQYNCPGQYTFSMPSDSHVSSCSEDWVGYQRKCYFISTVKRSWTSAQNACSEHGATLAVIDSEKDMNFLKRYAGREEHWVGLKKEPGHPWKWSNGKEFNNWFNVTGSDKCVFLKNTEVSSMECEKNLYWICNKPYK
Outline: as §1

[5] = target: Alpha-galactosidase (Coffea arabica) (UniProt Q42656); assay: Inhibition of green coffee bean alpha-galactosidase at 1 mM
Alpha-galactosidase (Coffea arabica), sequence (Q42656 16-378 limits assumed): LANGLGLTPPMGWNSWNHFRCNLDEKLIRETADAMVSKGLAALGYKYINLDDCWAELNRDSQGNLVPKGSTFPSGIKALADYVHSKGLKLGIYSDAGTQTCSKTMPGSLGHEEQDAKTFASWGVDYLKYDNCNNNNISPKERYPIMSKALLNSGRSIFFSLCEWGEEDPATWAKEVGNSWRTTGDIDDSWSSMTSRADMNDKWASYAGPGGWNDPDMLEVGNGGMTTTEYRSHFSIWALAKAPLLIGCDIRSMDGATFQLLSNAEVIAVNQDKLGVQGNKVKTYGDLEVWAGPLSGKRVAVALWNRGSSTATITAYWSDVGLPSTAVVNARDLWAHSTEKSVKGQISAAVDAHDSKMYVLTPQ

Beta-galactosidase, sequence (Q8VNN2 whole entry): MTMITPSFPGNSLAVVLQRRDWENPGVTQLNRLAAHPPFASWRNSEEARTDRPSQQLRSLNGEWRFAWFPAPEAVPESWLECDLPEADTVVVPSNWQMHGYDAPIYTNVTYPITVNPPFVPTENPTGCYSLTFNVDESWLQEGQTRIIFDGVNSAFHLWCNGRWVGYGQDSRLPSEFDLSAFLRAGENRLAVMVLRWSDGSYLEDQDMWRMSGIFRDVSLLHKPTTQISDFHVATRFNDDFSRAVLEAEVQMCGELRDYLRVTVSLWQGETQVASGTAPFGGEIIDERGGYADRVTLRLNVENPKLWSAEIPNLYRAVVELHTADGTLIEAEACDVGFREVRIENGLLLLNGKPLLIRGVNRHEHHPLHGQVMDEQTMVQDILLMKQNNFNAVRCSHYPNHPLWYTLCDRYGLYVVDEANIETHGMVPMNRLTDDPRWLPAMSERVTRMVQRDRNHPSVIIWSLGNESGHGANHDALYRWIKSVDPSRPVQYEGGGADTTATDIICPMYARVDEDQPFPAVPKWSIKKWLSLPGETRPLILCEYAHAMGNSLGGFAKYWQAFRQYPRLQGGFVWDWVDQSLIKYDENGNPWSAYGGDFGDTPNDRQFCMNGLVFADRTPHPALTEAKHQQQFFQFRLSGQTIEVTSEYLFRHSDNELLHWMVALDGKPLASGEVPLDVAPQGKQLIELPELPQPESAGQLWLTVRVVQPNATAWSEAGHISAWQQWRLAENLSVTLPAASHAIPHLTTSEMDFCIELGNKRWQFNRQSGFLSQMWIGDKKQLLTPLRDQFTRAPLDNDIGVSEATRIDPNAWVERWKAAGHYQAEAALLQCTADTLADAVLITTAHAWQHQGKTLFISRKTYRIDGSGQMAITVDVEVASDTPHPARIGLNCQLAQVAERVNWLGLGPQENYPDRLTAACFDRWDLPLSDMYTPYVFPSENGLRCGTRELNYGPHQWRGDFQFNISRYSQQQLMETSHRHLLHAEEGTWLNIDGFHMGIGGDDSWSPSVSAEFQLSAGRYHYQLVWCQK
Beta-galactosidase (Escherichia coli), sequence (Q8VNN2 whole entry, looked up): as the sequence (Q8VNN2 whole entry) above

SMILES: OC[C@H]1O[C@@H](n2cc(-c3ccccc3)nn2)[C@H](O)[C@@H](O)[C@@H]1O
- Ki (Beta-galactosidase): 330 µM

SMILES: OC[C@H]1O[C@@H](n2ccnn2)[C@H](O)[C@@H](O)[C@H]1O
- inhibition [1]: inactive
- inhibition [2]: inactive

SMILES: OC[C@H]1O[C@H](n2ccnn2)[C@H](O)[C@@H](O)[C@@H]1O
- inhibition (Saccharomyces cerevisiae): inactive

SMILES: OC[C@H]1O[C@@H](n2ccnn2)[C@H](O)[C@@H](O)[C@@H]1O
- inhibition (Prunus dulcis): inactive

Further lines, with some results ahead:

- inhibition (Penicillium oxalicum): inactive
- inhibition (Penicillium pittii): inactive
- inhibition (Talaromyces flavus): inactive
- inhibition (Aspergillus oryzae): inactive
- IC50 [4]: 3.98 µM
SMILES: CC(=O)N[C@@H]1[C@@H](O)[C@H](O)[C@@H](CO)O[C@H]1n1ccnn1
- IC50 [3]: 0.0631 µM

- inhibition [5]: inactive
SMILES: OC[C@H]1O[C@H](n2ccnn2)[C@H](O)[C@@H](O)[C@H]1O

- IC50 [4]: 126 µM
SMILES: CC(=O)N[C@@H]1[C@@H](O)[C@H](O)[C@@H](CO)O[C@H]1O [N-ACETYLGLUCOSAMINE]
- IC50 [3]: 2 µM
